Here are results for five molecules from ChEMBL document CHEMBL1944617, “Near infrared active heptacyanine dyes with unique cancer-imaging and cytotoxic properties” (Bioorg Med Chem Lett, 2012).

The test system of series [1] is HeLa. In words: Cytotoxicity against human HeLa cells after 48 hrs by MTT assay. It is filed as functional, cell-based. An outline of the steps:
(§1)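 HeLa and HDF in DMEM, PC-3 in RPMI, each with 10% FBS and 1% pen/strep. Seeded at 5 × 10³ cells/well, then given dye in DMSO (final DMSO 0.1%) at 0, 0.75, 1, 2, 5, 10, 15, 20 µM for 48 h. Washed twice with PBS, MTT added, 4 h at 37 °C in the dark. Formazan dissolved in DMSO, A570 read. IC50 taken from the survival-versus-concentration curve.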

Series [2] concerns HeLa. In words: Cytotoxicity against human HeLa cells assessed as cell death at 5 to 20 uM after 24 hrs by trypan blue exclusion assay. It is filed as functional. An outline of the steps: (§2)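 Cells treated 24 h with dye at 5, 10 or 20 µM (PC-3 in RPMI; HeLa and HDF in DMEM; 10% FBS, 1% penicillin/streptomycin). Cells pelleted, PBS-washed, mixed 1:1 with 0.4% trypan blue in PBS pH 7.4, 5 min room temperature. Blue cells scored non-viable by microscope counting. Mean and SD of three independent experiments.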

The test system of series [3] is PC-3. Description: Cytotoxicity against human PC3 cells assessed as cell death at 5 to 20 uM after 24 hrs by trypan blue exclusion assay. The series is classed as functional. An outline of the steps: as §2
The test system of series [4] is PC-3. In words: Cytotoxicity against human PC3 cells after 48 hrs by MTT assay. It is filed as functional, cell-based. The note with it: for IC50: PC-3, 48 h. An outline of the steps:
as §1

Series [5] is described as follows: Cellular uptake in human PC3 cell cytoplasm at 20 uM after 8 hrs by fluorescence confocal microscopic analysis. The series is classed as ADME, cell-based. The following applies: pc-3, 8 h. An outline of the steps:
(§3)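 PC-3 (RPMI) or primary human dermal fibroblasts (DMEM), 10% FBS, 1% pen/strep, grown on glass coverslips and exposed to dye at 20 µM for 8 h. Fixed in cold (−20 °C) methanol 10 min, blocked in 2% BSA/PBS at 37 °C 1 h, actin stained with fluorescent phalloidin 1 h RT, mounted with DAPI antifade. NIR dye imaged with ICG filter set and 780 nm LED.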

The nature of series [6]: Cytotoxicity against human HDF cells assessed as cell viability at 5 to 20 uM after 24 hrs by trypan blue exclusion assay. The series is classed as cell-based. The following applies: for Activity: hdf, 24 h, 20 µM. An outline of the steps:
(§4)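 Primary human dermal fibroblasts in DMEM with 10% FBS and 1% pen/strep, dosed at 5, 10 or 20 µM for 24 h. Cells pelleted and washed with PBS, then mixed 1:1 with 0.4% trypan blue in PBS pH 7.4, 5 min RT. Blue cells scored non-viable by microscope counting. Mean ± SD of three independent experiments.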

A short description of series [7]: Cytotoxicity against human HDF cells after 48 hrs by MTT assay. The series is classed as cell-based. The note with it: for Activity: human, hdf; for IC50: Homo sapiens, HDF. An outline of the steps: as §1
Series [8] is described as follows: Cellular uptake in human HDF cell cytoplasm at 20 uM after 8 hrs by fluorescence confocal microscopic analysis. It is filed as ADME, cell-based. The method in brief:
as §3

Series [9] in a line: Cytotoxicity against human HDF cells assessed as cell death at 5 to 10 uM after 24 hrs by trypan blue exclusion assay. The series is classed as cell-based. An outline of the steps: as §4
Series [10] relates to HeLa. In words: Cytotoxicity against human HeLa cells assessed as cell survival at 5 to 10 uM after 24 hrs by trypan blue exclusion assay. It is filed as functional. An outline of the steps:
as §2

Series [11] is described as follows: Cytotoxicity against human HDF cells assessed as cell survival at 5 to 10 uM after 24 hrs by trypan blue exclusion assay. It is filed as cell-based. The note with it: read-out: Survival. The method in brief:
as §2

Series [12] can be described thus: Cytotoxicity against human HDF cells assessed as cell death at 20 uM after 24 hrs by trypan blue exclusion assay. The series is classed as cell-based. The method in brief: as §4
Series [13] has as its system PC-3. Description: Cytotoxicity against human PC3 cells assessed as cell survival at 5 to 10 uM after 24 hrs by trypan blue exclusion assay. It is filed as functional. The method in brief: as §2

Molecules are shown by their SMILES. Calls of active or inactive are those of the source. No cut-off for these calls is given here.

`CC1(C)C(/C=C/C2=C(Cl)C(=C/C=C3/N(CCCCS(=O)(=O)O)c4ccccc4C3(C)C)/CCC2)=[N+](CCCCS(=O)(=O)[O-])c2ccccc21`: the result in the series on HeLa [1], with HeLa [2], in the series with PC-3 [3] and with PC-3 [4] was inactive.
Regarding `CC1(C)C(/C=C/C2=C(Cl)C(=C/C=C3\N(CCCCS(=O)(=O)[O-])c4ccccc4C3(C)C)/CCC2)=[N+](CCCCS(=O)(=O)[O-])c2ccccc21.[Na+]`, the Drug uptake result in series [5] and in series [8] was “Not Active” in each case. Besides, the Activity entry in [6] and in series [7] was “Non-toxic” each time.
As usually defined, the IC50 is the point on the concentration scale where inhibition reaches its midpoint. Read a low IC50 as higher potency. Turning to `COC(=O)CCCCCN1/C(=C/C=C2\CCCC(/C=C/C3=[N+](CCCCCC(=O)O)c4ccccc4C3(C)C)=C2Cl)C(C)(C)c2ccccc21.[Br-]`, the IC50 in the series with HeLa [1] turned out to be 1 µM; in series [7], 5 µM; in the series on PC-3 [4], 2 µM. Further, the Drug uptake entry in series [5] is “Active”; in series [8] it was “Not Active”. For the same molecule, the Activity in series [9] came to 10%; in [12], 80%. The Survival with HeLa [10] and in the series with PC-3 [13] was 20% each time. In addition, in [11], the viability at 24 h, up to 10 µM is 85%. The outcome in the series on HeLa [2] and with PC-3 [3] was Active.
Turning to `CC1(C)C(/C=C/C2=C(Cl)C(=C/C=C3/N(CCCCCC(=O)O)c4ccccc4C3(C)C)/CCC2)=[N+](CCCCCC(=O)O)c2ccccc21.[Br-]`, the result in the series on HeLa [1], in the series on HeLa [2], with PC-3 [3] and in the series on PC-3 [4] was inactive. Besides, the Drug uptake entry in series [5] and in series [8] was “Not Active” throughout. Besides, the Activity entry in series [6] and in [7] was “Non-toxic” each time.
For the molecule `COC(=O)CCCCCN1/C(=C/C=C2\CCCC(/C=C/C3=[N+](CCCCCC(=O)OC)c4ccccc4C3(C)C)=C2Cl)C(C)(C)c2ccccc21.[Br-]`, the concentration for half-maximal inhibition (IC50) in the series with HeLa [1] is 0.8 µM; in series [7], 10 µM; with PC-3 [4], 3 µM. Besides, the Drug uptake result in series [5] was “Active”; in series [8], “Not Active”. For the same molecule, in [6] (HDF cells, read-out: Activity), the viability at 24 h, up to 20 µM was 100%. Besides, the Activity in the series with HeLa [2] and in the series on PC-3 [3] was more than 90% throughout.
